Laboratory results: ChEMBL document CHEMBL3425459, “Structure-activity studies in the development of a hydrazone based inhibitor of adipose-triglyceride lipase (ATGL)” (Bioorg Med Chem, 2015)
Active and inactive are the calls of the source. No cut-off for these calls is given here.

Legend:
[1] = target: T1, Patatin-like phospholipase domain-containing protein 2 (Mus musculus, UniProt Q8BJ56); assay: Inhibition of mouse recombinant ATGL expressed in African green monkey COS7 cells assessed as reduction in triglyceride hydrolase activity using radio-labelled triolein substrate incubated for 1 hr by liquid scintillation counting; assay type: cell-based, COS-7
T1 sequence (Q8BJ56 whole entry): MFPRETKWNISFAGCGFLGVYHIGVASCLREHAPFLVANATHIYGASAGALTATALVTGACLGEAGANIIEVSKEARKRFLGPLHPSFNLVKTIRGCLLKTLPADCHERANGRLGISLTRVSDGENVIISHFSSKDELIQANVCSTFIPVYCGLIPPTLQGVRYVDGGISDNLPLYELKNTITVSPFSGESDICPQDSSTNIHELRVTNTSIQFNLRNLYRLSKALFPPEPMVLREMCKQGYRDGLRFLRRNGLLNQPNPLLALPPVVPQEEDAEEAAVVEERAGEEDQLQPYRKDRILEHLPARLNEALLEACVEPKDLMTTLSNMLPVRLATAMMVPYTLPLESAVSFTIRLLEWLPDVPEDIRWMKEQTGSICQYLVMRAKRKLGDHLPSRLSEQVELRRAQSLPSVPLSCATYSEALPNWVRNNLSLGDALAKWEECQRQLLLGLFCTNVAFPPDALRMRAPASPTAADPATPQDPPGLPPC

[2] = target: T2, Patatin-like phospholipase domain-containing protein 2 (Mus musculus) (UniProt Q8BJ56); assay: Inhibition of mouse recombinant ATGL expressed in African green monkey COS7 cells assessed as reduction in triglyceride hydrolase activity at 200 uM using radio-labelled triolein substrate incubated for 1 hr by liquid scintillation counting; assay type: cell-based; settings: COS-7
T2 sequence (whole entry): T1 sequence (Q8BJ56 whole entry)
In short: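 Lysate (20 μg protein) of COS-7 cells transfected with murine ATGL DNA, sonicated in pH 7.0 sucrose/EDTA/DTT/protease-inhibitor buffer and cleared at 1000×g. Mixed 1:1 with radiolabelled triolein emulsion (prepared at 330 μM, 40,000 cpm/nmol, PC/PI, 100 mM potassium phosphate pH 7.0, 5% FA-free BSA) ± 200 μM inhibitor for 1 h at 37 °C. Released FA counted by scintillation after methanol/chloroform/heptane extraction at pH 10.5.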

[3] = Toxicity in mouse AML-12 cells at 1 to 200 uM by Tox4 test; assay type: cell-based; settings: aml-12, 200 µM
Adipose tissue [4] = assay: Inhibition of lipolysis in adipose triglyceride lipase knock out mouse white adipose tissue fat pads assessed as reduction in fatty acids release at 10 to 200 uM; assay type: functional, tissue-based
[5] = target: T3, Monoglyceride lipase (Homo sapiens) (UniProt Q99685); assay: Inhibition of monoglyceride lipase (unknown origin) at 100 uM incubated for 1 hr
T3 sequence (whole entry): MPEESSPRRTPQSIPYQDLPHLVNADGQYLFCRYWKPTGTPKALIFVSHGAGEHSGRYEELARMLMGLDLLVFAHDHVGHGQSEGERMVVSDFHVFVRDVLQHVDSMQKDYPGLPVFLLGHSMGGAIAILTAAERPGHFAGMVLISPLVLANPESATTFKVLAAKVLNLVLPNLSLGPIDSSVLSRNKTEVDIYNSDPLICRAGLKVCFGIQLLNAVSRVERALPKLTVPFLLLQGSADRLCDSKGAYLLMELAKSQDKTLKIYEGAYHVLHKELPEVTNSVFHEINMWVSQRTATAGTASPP

[6] = target: T4, Lipoprotein lipase (Homo sapiens) (UniProt P06858); assay: Inhibition of lipoprotein lipase (unknown origin) at 100 uM incubated for 1 hr
T4 sequence (whole entry): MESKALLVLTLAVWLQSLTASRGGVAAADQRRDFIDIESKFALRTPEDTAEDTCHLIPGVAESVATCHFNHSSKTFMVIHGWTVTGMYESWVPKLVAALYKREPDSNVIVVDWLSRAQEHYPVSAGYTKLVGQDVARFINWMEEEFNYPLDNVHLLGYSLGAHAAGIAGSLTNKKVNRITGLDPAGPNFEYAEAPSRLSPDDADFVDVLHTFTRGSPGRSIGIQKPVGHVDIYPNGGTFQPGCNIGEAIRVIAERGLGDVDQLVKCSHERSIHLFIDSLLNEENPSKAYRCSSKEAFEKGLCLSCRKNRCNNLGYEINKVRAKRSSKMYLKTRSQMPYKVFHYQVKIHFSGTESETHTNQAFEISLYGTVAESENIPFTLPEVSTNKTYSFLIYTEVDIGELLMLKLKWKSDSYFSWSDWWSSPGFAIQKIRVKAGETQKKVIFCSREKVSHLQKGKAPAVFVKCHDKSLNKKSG
In short: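 Purified recombinant LPL (2 μl) was incubated with radiolabelled triolein emulsion, with or without inhibitor, for 1 h at 37 °C. The emulsion was prepared at 330 μM triolein with PC/PI in pH 7.0 phosphate and 5% BSA. Liberated fatty acids were extracted into the alkaline upper phase and quantified by liquid scintillation counting.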

Adipose tissue [7] = assay: Inhibition of lipolysis in hormone-sensitive lipase knock out mouse white adipose tissue fat pads assessed as reduction in fatty acids release at 10 to 200 uM; assay type: functional, tissue-based
Adipose tissue [8] = assay: Inhibition of lipolysis in wild type mouse white adipose tissue fat pads assessed as reduction in fatty acids release at 10 to 200 uM; assay type: functional, tissue-based

SMILES	IC50 [1]	also measured
Oc1ccccc1/C=N/N1CCN(c2ccccc2)CC1	75 µM	
COc1cc(OC)c(OC)cc1/C=N/N1CCN(c2ccccc2)CC1	> 200 µM	
C(=N\N1CCN(c2ccccc2)CC1)/c1ccncc1	140 µM	
Oc1ccc(/C=N/N2CCN(Cc3ccccc3)CC2)c(O)c1	> 200 µM	
Oc1ccc(/C=N/N2CCCN(c3ccccc3)CC2)c(O)c1	> 200 µM	
N#Cc1ccccc1/C=N/N1CCN(c2ccccc2)CC1	120 µM	Efficacy [2]: 60%
CCOC(=O)c1nn(-c2ccc(N(C)C)cc2)cc1O	120 µM	
O=c1[nH]c2ccc(/C=N/N3CCN(c4ccccc4)CC3)cc2[nH]1	> 200 µM	
C1=C(/C=N/N2CCN(c3ccccc3)CC2)CCCC1	130 µM	
Clc1ccc(/C=N/N2CCN(c3ccccc3)CC2)c(Cl)c1	> 200 µM	
COc1cc(/C=N/N2CCN(c3ccccc3)CC2)cc(OC)c1OC	> 200 µM	
CC(=O)Nc1ccc(/C=N/N2CCN(c3ccccc3)CC2)cc1	> 200 µM	
CN(C)c1ccc(/C=N/N2CCN(c3ccccc3)CC2)cc1	> 200 µM	
Oc1ccc(/C=N/N2CCN(C3CCCCC3)CC2)c(O)c1	> 200 µM	
Brc1ccccc1/C=N/N1CCN(c2ccccc2)CC1	> 150 µM	
COc1cc(/C=N/N2CCN(c3ccccc3)CC2)ccc1O	60 µM	
Oc1ccc(/C=N/N2CCC(Cc3ccccc3)CC2)c(O)c1	> 200 µM	
O=[N+]([O-])c1ccccc1/C=N/N1CCN(c2ccccc2)CC1	180 µM	
CCC/C=C/C=N/N1CCN(c2ccccc2)CC1	> 200 µM	
CN(CCO)c1ccc(/C=N/N2CCN(c3ccccc3)CC2)cc1	> 200 µM	
Cc1cccc(N2CCN(/N=C/c3ccc(O)cc3O)CC2)c1	> 200 µM	
C(=N\N1CCN(c2ccccc2)CC1)/c1cccc(Oc2ccccc2)c1	> 200 µM	Efficacy [2]: 24%
CCCOc1cccc(/C=N/N2CCN(c3ccccc3)CC2)c1	> 200 µM	Efficacy [2]: 14%

SMILES	IC50 [1]	also measured
Oc1ccc(/C=N/N2CCN(C3CCCC3)CC2)c(O)c1	> 200 µM	
C(=N\N1CCN(c2ccccc2)CC1)/c1ccccn1	> 200 µM	
COc1ccc(NC(=O)N2CCN(c3ccccc3)CC2)cc1OC	> 200 µM	
Oc1ccc(/C=N/N2CCN(c3ccccc3)CC2)cc1	50 µM	
Cc1ccc(/C=N/N2CCN(c3ccccc3)CC2)cc1	> 200 µM	
C(=N\N1CCN(c2ccccc2)CC1)/c1cccnc1	> 200 µM	
C(=N\N1CCN(c2ccccc2)CC1)/C1CCCCC1	200 µM	
Oc1ccc(/C=N/N2CCN(c3ccncc3)CC2)c(O)c1	> 200 µM	
C(=N\N1CCN(c2ccccc2)CC1)/c1ccc2ccccc2n1	> 200 µM	
Oc1ccc(/C=N/N2CCN(c3ccccc3)CC2)c(O)c1		Activity [3]: Toxic; inhibition (Adipose tissue [4]): Active; inhibition [5]: inactive; inhibition [6]: inactive; inhibition (Adipose tissue [7]): Active; inhibition (Adipose tissue [8]): Active
COc1ccc(C(=O)NN2CCN(c3ccccc3)CC2)cc1OC	> 200 µM	
Oc1ccc(/C=N/N2CCN(CCc3ccccc3)CC2)c(O)c1	> 200 µM	
C(=N\N1CCN(c2ccccc2)CC1)/c1ccc2ccccc2c1	> 200 µM	
Clc1ccc(/C=N/N2CCN(c3ccccc3)CC2)cc1Cl	> 200 µM	
COc1ccc(/C=N/N2CCN(c3ccccc3)CC2)cc1O	80 µM	
Oc1ccc(/C=N/N2CCN(c3ccccc3)CC2)cc1O		inhibition (Adipose tissue [4]): Active; inhibition (Adipose tissue [7]): Active; inhibition (Adipose tissue [8]): Active
C(=N\N1CCN(c2ccccc2)CC1)/c1ccc2c(c1)OCO2	> 200 µM	
C(=N\N1CCN(c2ccccc2)CC1)/c1cccc2ccccc12	200 µM	
Oc1ccc(CN2CCN(c3ccccc3)CC2)cc1O	> 200 µM	
COc1ccc(/C=N/N2CCN(c3ccccc3)CC2)cc1OC	100 µM	
CCCC/C=N/N1CCN(c2ccccc2)CC1	> 200 µM	
Oc1cccc(/C=N/N2CCN(c3ccccc3)CC2)c1	70 µM	
C(=N\N1CCN(c2ccccc2)CC1)/c1ccc2c(c1)OCCO2	> 200 µM	
